From PubChem BioAssay
NALP1 inh: inhibitors of NALP1 inflammasome in yeast. 0.61% of 280,000 active. S. cerevisiae NALP1/ASC/caspase-1 growth, X-gal OD620, 72 h. inhibition, % at 10 µM. AID 2071; in the data active = inhibition mostly above about 24%, no sharp cut-off; inactive = mostly below about 32%
DSG3 Ab inh: blocks pemphigus antibody binding to human desmoglein-3; P32926; DSG3-coupled beads, scFv-anti-DSG3-GFP binding, flow cytometry; hits give low values; binding (percent of control), % at 10 µM; 0.48% of 310,000 active; AID 588358;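 active = binding more than 3 SD below its plate's average and above zero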;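 also: hits lower antibody fragment binding to DSG3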
NALP3 yeast inh: NALP3 inhibition in yeast. Yeast reconstituted NLRP3/ASC/caspase-1, beta-gal luminescence, 24 h. inhibition, % at 10 µM. 0.39% of 330,000 active. AID 2825;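 active = inhibition of 50% or more; inactive = inhibition below 50%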;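 also: plate controls were induced DMSO wells for no effect and uninduced yeast grown without galactose for full effect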
PolyA inh: inhibitors of polyadenylation in S. cerevisiae; S. cerevisiae SKY197-pL101 polyadenylation reporter, beta-gal luminescence; efflux-impaired pdr1/pdr3 knockout yeast; score 100 = 6 SD above DMSO; AID 1875; activity score, % at 12 µM; 0.02% of 300,000 active;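 active = lowest replicate activity score at least 50, where 100 means six control SD above control mean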;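 also: yeast exposed to compound for 9 h at 30 °C; higher score means more reporter readthrough which indicates perturbed polyadenylation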
ALR inh: blocks human ALR sulfhydryl oxidase activity; P55789; purified ALR, DTT oxidation, H2O2 HRP-luminol luminescence; inhibition, % (no concentration beside the values); 3.8% of 290,000 active; AID 485317;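 active = mean replicate inhibition above about 79%, with every replicate also reaching it, limit read from the data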
Target sequence (P55789 whole entry, looked up): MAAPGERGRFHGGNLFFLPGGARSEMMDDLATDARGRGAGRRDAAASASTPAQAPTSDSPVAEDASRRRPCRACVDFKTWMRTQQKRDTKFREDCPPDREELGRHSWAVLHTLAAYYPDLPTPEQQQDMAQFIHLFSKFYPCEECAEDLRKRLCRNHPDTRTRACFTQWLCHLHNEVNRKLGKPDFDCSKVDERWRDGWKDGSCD
Arr AP2 block: human beta-arrestin and AP2 interaction inhibition; inhibition, % at 10 µM; FITC-arrestin peptide / GST-AP2 beads, flow cytometry; AP2 beta2 appendage carries R879A mutation; 0.31% of 340,000 active; AID 504490;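 active = inhibition above a set limit, near 3 SD of compounds lacking own fluorescence, cut at about 54% in these data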;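 also: plate controls were DMSO wells for no effect and 5 µM unlabelled arrestin peptide for full effect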
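System: GST-tagged AP2 beta2-adaptin appendage (R879A) on 4 µm glutathione beads / Reagent: FITC-arrestin peptide, 50 nM / Detection: HyperCyt-sampled flow cytometry, FL1 channel, ex 488/em 535 nm / Timing: 12 min plus 1 h, RT / Buffer or medium: PBS plus Tween 20 (0.05%) and BSA (0.1%)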
Numbers without * were called inactive; x = no result shown. Rows were chosen to be rich in hits. Some 4.6% of all compounds tested hit in one or more screens of this group.

SMILES	NALP1 inh	DSG3 Ab inh	NALP3 yeast inh	PolyA inh	ALR inh	Arr AP2 block
CCN(C(=O)CN1CCN(c2cccc(Cl)c2)CC1)c1c(N)n(Cc2ccccc2)c(=O)[nH]c1=O	11	120	4	-14	92*	14
COc1ccc(/C(C)=N/NC(=S)NCCc2ccccc2)c(O)c1	-14	95	21	12	x	-6
CCN(CC)CCCNC(=O)CNC(=O)c1nn(-c2ccc(OC)cc2OC)c(=O)c2ccccc12	x	100	x	x	x	x
Cn1c(=O)c2c(nc(C(O)c3ccccc3)n2C)n(C)c1=O (configuration not stated)	x	x	x	x	x	18
CC1(C(=O)N2CCC(CO)(Cc3cccc(C(F)(F)F)c3)CC2)CC1	-14	98*	11	-3	-1	0
CCC(CO)n1c(SCc2cc(=O)oc3cc(C)ccc23)nc2ccccc2c1=O (configuration not stated)	3	103	13	4	99*	0
Cn1c(SCc2ccc([N+](=O)[O-])cc2)nc2c(c1=O)SCC2	8	101	9	-6	99*	-14
CC(C)[C@H](NC(=O)c1ccccc1Cl)C(=O)OCC(=O)N1CCCCC1	x	98	-4	x	-1	16
CCN(CC)c1ccc(NS(=O)(=O)c2ccc3c(c2)oc(=O)n3C)c(C)c1	25	94	10	-12	99*	5
S=C(Nc1ccc(N2CCOCC2)cc1)Nc1ccc2nc(-c3ccco3)c(-c3ccco3)nc2c1	11	84	21	-9	17	12
O=C(CSc1ccccc1)Nc1ccccc1C(=O)O	13	95	-4	-4	35	6
CCN(CCCNC(=O)CN(C)S(=O)(=O)c1cccc2nsnc12)c1ccccc1	18	103	-15	5	95*	0
CC1CCCN(C2(O)C(=O)Nc3ccc([N+](=O)[O-])cc32)C1 (configuration not stated)	11	94	7	-11	-4	5
COc1ccc(Nc2nc3ccccc3n2C)cc1	20	100	15	-2	77*	2
Cc1ccc(-c2nc(CS(=O)CC(=O)NCc3ccco3)c(C)o2)cc1 (configuration not stated)	18	105	-15	-4	99*	16
COc1ccnc(CS(=O)c2nc3cc(OC(F)F)ccc3[nH]2)c1OC (configuration not stated)	x	x	5	6	-10	x
O=C(CN(Cc1ccc(Cl)cc1)S(=O)(=O)c1ccccc1)NCC1CCCO1 (configuration not stated)	10	104	2	6	3	-18
O=C(C[n+]1cc(-c2ccc(Cl)cc2)n2c1CCC2)Nc1nc(-c2ccccc2)cs1	7	117	-1	-4	94*	-5
CCOc1ccc(-n2c(C)cc(/C=C3/C(=N)N4C(=NC3=O)SN=C4S(C)(=O)=O)c2C)cc1	-1	105	20	6	98*	-9
Cc1sc2ncnc(Sc3nnnn3-c3ccccc3)c2c1C	18	104	38	-54	5	8
O=C(CN1CCc2ccccc21)NCc1ccc2c(c1)OCO2	4	106	8	-1	99*	10
O=C(C1=C(O)C(=O)N(CCN2CCOCC2)C1c1cccc(F)c1)c1cc2ccccc2o1 (configuration not stated)	20	94	0	-7	-10	21
O=C(Cn1cnc([N+](=O)[O-])n1)c1ccccc1	-12	100	-2	-3	-52	34
C(=N\N1CCOCC1)/c1nc(-c2ccccc2)n2ccccc12	-2	x	-8	-9	96*	24
Cc1cc(C)nc(N/N=C/C2=C(N3CCOCC3)C(=C\c3ccc(Cl)cc3)/CC2)n1	37	97	25	-15	98*	12
SMILES	NALP1 inh	DSG3 Ab inh	NALP3 yeast inh	PolyA inh	ALR inh	Arr AP2 block
COc1ccccc1N1CCN(C(c2cccs2)C(C)NC(=O)c2cccnc2)CC1 (configuration not stated)	-7	105	6	0	98*	1
CC1=NN(c2ccccc2)C(=O)C1N=Nc1cccc(O)c1 (configuration not stated)	32*	113	40	-7	-25	8
Cc1ccc(NC(=O)CN(C)C(=O)COc2cccc3cccnc23)cc1	64*	127	5	15	-25	-5
CCCc1nc2nc(C)c(NS(=O)(=O)c3ccc([N+](=O)[O-])cc3)c(=O)n2[nH]1	-8	108	8	0	48	6
COc1ccc(-c2nc(CS(=O)(=O)CC(=O)NCCCN3CCN(C)CC3)c(C)o2)cc1	16	100	15	-14	99*	10
COc1ccc(NCc2nc3ccccc3n2C)cc1	2	98	10	7	98*	11
O=C1CSC(=S)N1N=Cc1ccc2c(c1)OCO2	x	102	x	x	x	-2
Cc1ccc(C)c(S(=O)(=O)Nc2ccc(O)c3ccccc23)c1	-6	100	8	8	85*	34
CCOc1ccc(N2C(=O)Nc3ccccc3C2(O)C(=O)NCc2ccccc2)cc1 (configuration not stated)	17	108	-14	0	92*	31
O=C(CN1CCN(c2ccccc2O)CC1)NCCCc1ccccc1	-3	99	13	2	99*	23
Cc1cc(Cl)ccc1OCCCC(=O)N1CCCCC1	-24	99	14	2	-5	28
O=C(O)C1Cc2ccccc2CN1S(=O)(=O)c1ccc2ccccc2c1 (configuration not stated)	-10	101	11	4	95*	15
Cn1c(SCc2c(F)cccc2Cl)nc2c(c1=O)SCC2	-1	x	34	10	x	8
COC(=O)[C@]1(C)N[C@H](CN(C)C(=O)Nc2ccc(C)cc2)[C@@H]2C(=O)N(C)C(=O)[C@@H]21	x	106	10	x	-4	34
COc1ccc(CCN(C)C2CC(=O)N(c3ccccc3)C2=O)cc1OC (configuration not stated)	56*	111	4	12	-10	-6
CCc1nc(SCC(=O)Nc2ccc(C(=O)O)cc2)n[nH]1	2	100	8	1	99*	3
O=C(O)CCCN1C(=O)/C(=C\c2ccc(-c3nc4ccccc4s3)o2)SC1=S	19	74*	14	1	94*	24
CN(CCO)c1ccc(C=NNc2ccc([N+](=O)[O-])cc2S(=O)(=O)Nc2ccccc2C(=O)O)cc1	x	x	32	x	99*	x
Cc1ccc(N/N=C/c2c(O)cc(C)oc2=O)cc1	3	104	21	2	99*	-10
Cc1ccncc1CNC(=O)c1ccccc1	x	128	x	x	x	1
CC(C)NCc1cc(Br)ccc1OCc1ccccc1	12	91	11	-7	-4	6
OCCc1ccc(O)c(-n2nc3ccccc3n2)c1	16	99	24	14	-4	7
COc1ccc(CN(C)CCCn2cnc3c(OC)ncnc32)cc1OC	x	101	x	x	x	x
OCCCc1n[nH]c(=S)n1-c1ccccc1	-9	96	12	2	37	5
CN(Cc1cccc(F)c1)C(=O)c1ccc2c(=O)n3c(nc2c1)CCC3	-2	111	-8	-5	-3	2
